{"data": "Results gathered from unrelated publications", "target": "Serine/threonine-protein kinase MARK2 (MARK2, Homo sapiens, UniProt Q7KZI7)", "note": "Each line is one published result; the experiments were not run side by side."}
{"SMILES": "C#Cc1n[nH]c2c(-c3cn([C@@H](C)c4ccccc4)c(=O)[nH]c3=O)cc(F)cc12", "assay": "enzyme activity, inhibitor", "setting": "0.1 µM", "endpoint": "inhibition", "value": "2%"}
{"SMILES": "Cn1cncc1[C@](O)(COc1ccc(C#N)cc1-c1ccc(OC(F)(F)F)cc1)c1ccc(C#N)cc1", "assay": "cell-free assay, competition with immobilised ligand", "setting": "1 µM", "endpoint": "remaining binding", "value": "95%"}
{"SMILES": "Cn1cc(-c2cccc(N3CCc4c(sc5c4CC(C)(C)C5)C3=O)c2CO)cc(Nc2ccncn2)c1=O", "assay": "enzyme activity, inhibitor", "setting": "1 µM", "endpoint": "inhibition", "value": "10%"}
{"SMILES": "Nc1ncc(-c2nc(N3CCOCC3)nc(N3CCOCC3)n2)c(C(F)F)n1", "assay": "binding, competition with immobilised ligand", "setting": "10 µM", "endpoint": "remaining binding", "value": "77%"}
{"SMILES": "O=c1[nH]c2ccccc2n1C1CCN(Cc2ccc(-c3[nH]c4cc5ncnc5cc4nc3-c3ccccc3)cc2)CC1", "assay": "cell-free assay", "setting": "0.5 µM", "endpoint": "remaining signal", "value": "92.2%"}
{"SMILES": "Cc1nn(C)cc1-c1nc2c(N3CCN(Cc4ccc(Cl)cc4)CC3)c(Cl)cnc2[nH]1", "assay": "binding, competition with immobilised ligand", "setting": "1 µM", "endpoint": "remaining binding", "value": "93%"}
{"SMILES": "Cn1cc(-c2cc(F)cc(N3CCn4c(cc5c4CCCC5)C3=O)c2CO)cc(Nc2ccc(N3CCN(C4COC4)CC3)cn2)c1=O", "assay": "enzyme activity, inhibitor", "setting": "0.1 µM", "endpoint": "inhibition", "value": "14%"}
{"SMILES": "CC(C)(C)c1cc(C=C(C#N)C#N)cc(Br)c1O", "assay": "enzyme activity, inhibitor", "setting": "0.5 µM", "endpoint": "remaining activity", "value": "81.6%"}
{"SMILES": "C#Cc1n[nH]c2c(-c3cn(C(C)c4ccccn4)c(=O)[nH]c3=O)cc(F)cc12 (stereo not shown)", "assay": "enzyme activity, inhibitor", "setting": "1 µM", "endpoint": "inhibition", "value": "5.8%"}
{"SMILES": "COc1ncccc1-c1cnn2ccc(N3CCN(C(=O)OC(C)C)CC3)nc12", "assay": "binding, competition with immobilised ligand", "setting": "1 µM", "endpoint": "remaining binding", "value": "80%"}
